# Active and inactive are the calls of the source.
# Tests used:
# [1] = target: T1, Glycogen synthase kinase-3 beta (Homo sapiens, UniProt P49841); test: Inhibition of GSK3beta (unknown origin) using GS-2 peptide substrate incubated for 30 mins by kinase-Glo luminescent assay
# Summary of the method: (§1)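 Human recombinant GSK-3β, 20 ng, in 50 mM HEPES pH 7.5 with 1 mM EDTA, 1 mM EGTA and Mg acetate. Incubated 30 min at 30 °C, then Kinase-Glo luminescence read after 10 min. Activity scaled between no-inhibitor and full-inhibition reference controls.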
# Target sequence in this assay (P49841 whole entry): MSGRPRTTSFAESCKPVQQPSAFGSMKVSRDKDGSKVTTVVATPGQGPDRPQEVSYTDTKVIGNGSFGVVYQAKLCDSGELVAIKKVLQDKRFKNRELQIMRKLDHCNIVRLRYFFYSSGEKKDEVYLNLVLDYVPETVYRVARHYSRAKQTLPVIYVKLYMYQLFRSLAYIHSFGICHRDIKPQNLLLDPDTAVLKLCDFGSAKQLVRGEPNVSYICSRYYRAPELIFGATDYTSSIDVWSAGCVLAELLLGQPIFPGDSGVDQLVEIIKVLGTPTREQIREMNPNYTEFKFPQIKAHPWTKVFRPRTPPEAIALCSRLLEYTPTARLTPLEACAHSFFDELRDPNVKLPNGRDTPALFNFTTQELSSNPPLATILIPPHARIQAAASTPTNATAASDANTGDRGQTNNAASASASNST
# [2] = target: T1, Glycogen synthase kinase-3 beta; test: Inhibition of GSK3beta (unknown origin) at 10 uM using GS-2 peptide substrate incubated for 30 mins by kinase-Glo luminescent assay
# Summary of the method: as §1, with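 “acetate. Substrate prephosphorylated GS-2 peptide 25 µM with 1 µM ATP; DMSO ≤1%.” for “acetate.”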
# Target sequence in this assay (P49841 whole entry, looked up): as the sequence (P49841 whole entry) above
# [3] = target: T1, Glycogen synthase kinase-3 beta; test: Inhibition of GSK3beta (unknown origin) at 10 uM
# Summary of the method: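 Human recombinant GSK-3β (20 ng) with 25 µM GS-2 prephosphorylated peptide and 1 µM ATP in 50 mM HEPES pH 7.5, 1 mM EDTA, 1 mM EGTA, Mg acetate. DMSO at most 1%. 30 min at 30 °C; reaction stopped with Kinase-Glo, luminescence read after 10 min. Activity scaled between no inhibitor and full inhibition by a reference inhibitor.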
# Target sequence in this assay (P49841 whole entry, looked up): as the sequence (P49841 whole entry) above
# [4] = system: Cerebellar granule neurone; test: Neurotoxicity in rat primary cerebellar granule neurons assessed as reduction in cell viability at 50 uM incubated for 24 hrs by MTT assay; format: toxicity
# Summary of the method: (§2)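 Cerebellar granule neurons from 7-day-old rat pups, plated on poly-L-lysine at 3 × 10^5 cells/well in BME with FBS and 25 mM KCl. Cytosine arabinoside 10 µM added at 16 h. At 7 days in vitro, switched to serum-free BME with 25 mM KCl and treated 24 h at 0, 5, 25 or 50 µM. MTT 0.1 mg/mL for 20 min at 37 °C, A570. Mean ± SE of ≥3 experiments in triplicate, as % of control.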
# [5] = system: Cerebellar granule neurone; test: Neurotoxicity in rat primary cerebellar granule neurons assessed as reduction in cell viability at 5 to 25 uM incubated for 24 hrs by MTT assay; format: toxicity; summary of the method: as §2
# [6] = target: T1, Glycogen synthase kinase-3 beta; test: Inhibition of okadaic acid-induced GSK-3beta-mediated tau hyperphosphorylation in human SH-SY5Y cells assessed as increase in cell viability pre-incubated for 1 hr before okadaic acid stimulation for 24 hrs by MTT assay; format: cell-based
# Summary of the method: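 SH-SY5Y cells grown in DMEM with 10% FBS, seeded at 60000 per well and used 48 h later. Compound given 1 h before 30nM okadaic acid, then 24 h incubation. Viability by MTT, 0.5mg/mL for at least 4 h, formazan dissolved in DMSO, absorbance at 595 nm. Expressed relative to control (=100); n=6 from three independent experiments.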
# Target sequence in this assay (P49841 whole entry, looked up): as the sequence (P49841 whole entry) above
# [7] = Inhibition of AcPHF6 peptide aggregation in pH 7.4 phosphate buffer at 20 uM by CD Spectroscopy
# [8] = target: T1, Glycogen synthase kinase-3 beta; test: Competitive inhibition of GSK3beta (unknown origin) at 10 uM using fixed level of GS-2 peptide substrate and varying ATP levels incubated for 30 mins by kinase-Glo luminescent assay
# Summary of the method: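 Human recombinant GSK-3β, 20 ng per reaction, in HEPES pH 7.5 buffer with EDTA, EGTA and Mg acetate. GS-2 prephosphorylated peptide held at 25 µM; ATP varied from 1 to 50 µM along with inhibitor level. 30 min at 30 °C, then Kinase-Glo luminescence read after 10 min. Lineweaver–Burk double-reciprocal analysis; means of two experiments, each run in triplicate.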
# Target sequence in this assay (P49841 whole entry, looked up): as the sequence (P49841 whole entry) above
# [9] = target: CDC7/DBF4 (Cell division cycle 7-related protein kinase/Activator of S phase kinase) (Homo sapiens) (UniProt Q9UBU7+O00311); test: Inhibition of CDC7/Dbf4 (unknown origin) at 10 uM incubated for 60 mins by Kinase-Glo assay; format: protein-complex assay; conditions: in the assay text read “ADP-Glo assay” for “Kinase-Glo assay”
# Summary of the method: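 CDC7/DBF4 enzyme, 25 ng/well, with 10 µM ATP (final) and PDKtide substrate. Incubated 60 min at room temperature. ADP-Glo reagent added for 40 min, then detection reagent for 30 min, and luminescence read. Inhibition calculated relative to the no-inhibitor maximum.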
# [10] = target: T1, Glycogen synthase kinase-3 beta; test: Inhibition of GSK3beta (unknown origin) pre-incubated for 30 mins followed by ULight-GS (Ser641/pSer657) peptide substrate addition and measured after 1 hr by TR-FRET assay
# Target sequence in this assay (P49841 whole entry): as above
# [11] = Hepatotoxicity in human HepG2 cells assessed as reduction in cell viability at 5 to 50 uM incubated for 24 hrs by MTT assay; format: toxicity, cell-based; conditions: hepg2, 24 h
# Summary of the method: (§3)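 HepG2 cells grown in DMEM with 10% FBS at 37 °C, 5% CO2, seeded at 0.5 × 10^5 cells/well and left 24 h. Exposed in serum-free DMEM for 24 h (concentrations listed as 0, 10, 25, 50 µM; elsewhere 0, 5, 25, 50 µM). MTT 0.1 mg/mL for 10 min at 37 °C in the dark. Formazan dissolved in Tris/Triton X-100, A570. Mean ± SE of ≥3 experiments in triplicate; reported as % of control.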
# [12] = Inhibition of AcPHF6 peptide aggregation in pH 7.4 phosphate buffer at 10 uM by atomic force microscopy
# Summary of the method: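 AcPHF6 500 µM in water diluted to 50 µM in 50 mM phosphate pH 7.4, ±10 µM compound, no ThT. Incubated 80 min at 25 °C with 10 s shaking at 400 rpm each minute. Ultrafiltered (30 kDa cut-off), buffer exchanged to water, and the retained high-MW fraction adsorbed on mica. Imaged by PeakForce tapping-mode AFM.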
# [13] = target: Casein kinase I isoform delta (Homo sapiens) (UniProt P48730); test: Inhibition of human recombinant CK1delta at 10 uM incubated for 60 mins by Kinase-Glo assay
# Summary of the method: (§4)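 Human recombinant CK1δ or CK1ε, 16 ng, in 50 mM HEPES pH 7.5 with 10 mM MgCl2, 1 mM EGTA and Brij-35. Substrate 0.1% casein with 4 µM ATP; compound diluted to 10 µM before addition, DMSO ≤1%. Incubated 60 min at 30 °C, then Kinase-Glo luminescence read. Inhibition relative to no-inhibitor activity; mean of two experiments.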
# [14] = target: Casein kinase I isoform epsilon (Homo sapiens) (UniProt P49674); test: Inhibition of human recombinant CK1epsilon at 10 uM incubated for 60 mins by Kinase-Glo assay; summary of the method: as §4
# [15] = Permeability in pH 7.4 PBS incubated for 2.5 hrs by PAMPA-BBB assay; format: ADME; conditions: read-out: permeability
# Summary of the method: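 PAMPA-BBB: donor filter coated with porcine brain lipid in dodecane (20 mg/mL). Compounds in PBS pH 7.4/EtOH 70:30, acceptor filled with the same. Sandwich incubated 2.5 h at 25 °C, then donor and acceptor concentrations measured by UV at 3–5 wavelengths, 3 wells, two runs. Ten reference drugs included for validation.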
# [16] = Hepatotoxicity in human HepG2 cells assessed as reduction in cell viability incubated for 24 hrs by MTT assay; format: toxicity, cell-based; conditions: hepg2, 24 h; summary of the method: as §3
# [17] = system: Cerebellar granule neurone; test: Neurotoxicity in rat primary cerebellar granule neurons assessed as reduction in cell viability at 5 uM incubated for 24 hrs by MTT assay; format: toxicity; summary of the method: as §2
# Chain of CDC7/DBF4 (Cell division cycle 7-related protein kinase/Activator of S phase kinase) (Homo sapiens) (O00311 whole entry, looked up): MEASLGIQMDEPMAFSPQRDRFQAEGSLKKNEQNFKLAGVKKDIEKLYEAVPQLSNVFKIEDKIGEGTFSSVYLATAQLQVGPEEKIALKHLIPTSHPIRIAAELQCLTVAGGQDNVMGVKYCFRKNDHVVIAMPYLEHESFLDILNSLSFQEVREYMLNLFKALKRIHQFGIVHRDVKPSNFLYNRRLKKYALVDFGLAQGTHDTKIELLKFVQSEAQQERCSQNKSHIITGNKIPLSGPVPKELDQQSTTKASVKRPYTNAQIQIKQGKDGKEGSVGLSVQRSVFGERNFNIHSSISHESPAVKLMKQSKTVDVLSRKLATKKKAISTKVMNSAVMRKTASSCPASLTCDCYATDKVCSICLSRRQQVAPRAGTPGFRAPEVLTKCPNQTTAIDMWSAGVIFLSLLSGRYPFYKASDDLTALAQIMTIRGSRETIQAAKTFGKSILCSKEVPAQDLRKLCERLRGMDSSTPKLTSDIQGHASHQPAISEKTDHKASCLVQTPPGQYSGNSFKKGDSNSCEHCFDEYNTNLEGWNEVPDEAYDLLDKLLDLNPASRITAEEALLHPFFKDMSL
# Chain of CDC7/DBF4 (Cell division cycle 7-related protein kinase/Activator of S phase kinase) (Homo sapiens) (Q9UBU7 whole entry, looked up): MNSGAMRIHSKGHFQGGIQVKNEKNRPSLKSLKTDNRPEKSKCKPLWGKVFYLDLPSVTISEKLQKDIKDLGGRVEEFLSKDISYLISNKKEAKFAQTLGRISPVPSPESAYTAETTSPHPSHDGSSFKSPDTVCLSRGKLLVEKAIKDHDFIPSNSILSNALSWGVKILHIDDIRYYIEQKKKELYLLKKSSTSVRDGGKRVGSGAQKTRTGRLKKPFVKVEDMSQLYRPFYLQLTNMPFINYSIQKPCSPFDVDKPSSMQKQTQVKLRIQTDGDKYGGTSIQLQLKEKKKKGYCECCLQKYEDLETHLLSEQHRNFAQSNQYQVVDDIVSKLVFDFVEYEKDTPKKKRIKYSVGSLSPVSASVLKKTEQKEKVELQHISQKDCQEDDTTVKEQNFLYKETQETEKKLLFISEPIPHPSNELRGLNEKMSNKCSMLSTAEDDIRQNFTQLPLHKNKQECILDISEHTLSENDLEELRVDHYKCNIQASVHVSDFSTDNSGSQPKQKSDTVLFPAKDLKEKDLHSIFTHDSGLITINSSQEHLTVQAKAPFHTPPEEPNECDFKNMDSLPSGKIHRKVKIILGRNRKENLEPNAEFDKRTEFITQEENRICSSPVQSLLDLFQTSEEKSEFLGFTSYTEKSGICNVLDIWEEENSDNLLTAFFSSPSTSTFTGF
# Chain of Casein kinase I isoform epsilon (Homo sapiens) (P49674 whole entry, looked up, canonical isoform): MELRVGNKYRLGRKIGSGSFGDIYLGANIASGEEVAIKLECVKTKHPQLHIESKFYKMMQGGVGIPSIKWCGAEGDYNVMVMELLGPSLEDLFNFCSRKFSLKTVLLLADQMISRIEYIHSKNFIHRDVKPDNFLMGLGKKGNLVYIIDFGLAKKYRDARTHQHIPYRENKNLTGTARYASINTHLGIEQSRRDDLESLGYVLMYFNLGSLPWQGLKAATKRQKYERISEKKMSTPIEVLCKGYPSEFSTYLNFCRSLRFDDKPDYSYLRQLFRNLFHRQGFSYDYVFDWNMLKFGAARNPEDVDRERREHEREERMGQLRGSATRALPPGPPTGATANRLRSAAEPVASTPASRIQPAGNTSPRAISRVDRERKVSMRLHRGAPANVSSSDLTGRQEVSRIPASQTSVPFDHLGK
# Chain of Casein kinase I isoform delta (Homo sapiens) (P48730 whole entry, looked up, canonical isoform): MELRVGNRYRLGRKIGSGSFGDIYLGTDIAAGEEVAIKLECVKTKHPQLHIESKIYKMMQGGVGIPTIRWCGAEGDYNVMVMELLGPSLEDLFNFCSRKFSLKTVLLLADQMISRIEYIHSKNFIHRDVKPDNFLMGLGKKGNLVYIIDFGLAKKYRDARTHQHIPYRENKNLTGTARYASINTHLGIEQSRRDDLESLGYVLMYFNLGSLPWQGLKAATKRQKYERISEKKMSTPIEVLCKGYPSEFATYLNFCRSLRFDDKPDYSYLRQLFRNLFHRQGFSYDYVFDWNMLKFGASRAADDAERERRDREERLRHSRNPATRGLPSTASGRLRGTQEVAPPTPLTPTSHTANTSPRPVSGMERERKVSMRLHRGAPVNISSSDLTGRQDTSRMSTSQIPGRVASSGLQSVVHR
SMILES,IC50 [1] [µM],inhibition [2] [%],further results
COc1ccc(/C=C2\SC(=O)NC2=O)c(O)c1,7.08,> 50,
O=C1NC(=O)/C(=C/c2c[nH]c3ccccc23)S1,4.93,> 50,inhibition [3]: 95%; Activity [4]: Toxic; Activity [5]: Non-Toxic; inhibition [6]: Active; inhibition [7]: Active; inhibition [8]: Active; inhibition [9]: inactive; IC50 [10]: 21 µM; Activity [11]: Non-Toxic; inhibition [12]: Active; inhibition [13]: inactive; inhibition [14]: inactive; Papp at 2.5 h [15]: > 3.07 ×10⁻⁶ cm/s
CN(C)c1cccc(/C=C2\SC(=O)NC2=O)c1,8.54,> 50,Activity [16]: Dose-dependent effect; Activity [17]: Toxic; Papp at 2.5 h [15]: > 3.07 ×10⁻⁶ cm/s
O=C1NC(=O)/C(=C/c2cccc(F)c2)S1,> 10,,
O=C1NC(=O)/C(=C/c2ccc(F)cc2)S1,> 10,< 50,
O=C1NC(=O)/C(=C/c2ccc3c(c2)OCCO3)S1,7.01,> 50,
CCc1ccc(CCOc2ccc(CC3SC(=O)NC3=O)cc2)nc1 (stereo not given) [PIOGLITAZONE],,,Activity [16]: Dose-dependent effect; Activity [17]: Toxic
O=C1NC(=O)/C(=C/c2ccc(O)cc2)S1,8.99,> 50,
O=C1NC(=O)/C(=C/c2cccc(O)c2)S1,> 10,< 50,
O=C1NC(=O)/C(=C/c2ccc(O)c([N+](=O)[O-])c2)S1,9.22,> 50,
COc1cc(/C=C2\SC(=O)NC2=O)cc2c1OCO2,> 10,< 50,
O=C1NC(=O)/C(=C/c2c(-c3ccccc3)[nH]c3ccccc23)S1,6.03,> 50,
COc1cc(/C=C2\SC(=O)NC2=O)ccc1O,,> 50,
O=C1NC(=O)/C(=C/c2ccccc2)S1,> 10,< 50,
COc1ccc2[nH]cc(/C=C3\SC(=O)NC3=O)c2c1,> 10,< 50,
O=C1NC(=O)/C(=C/c2ccncc2)S1,1.42,> 50,
Cn1c(/C=C2\SC(=O)NC2=O)nc2ccccc21,> 10,< 50,
O=C1NC(=O)/C(=C/c2ccccc2O)S1,> 10,< 50,

SMILES,IC50 [1] [µM],inhibition [2] [%],further results
CN(C)c1ccccc1/C=C1\SC(=O)NC1=O,9.22,> 50,Activity [16]: Dose-dependent effect; Activity [17]: Toxic; Papp at 2.5 h [15]: > 3.07 ×10⁻⁶ cm/s
O=C1NC(=O)/C(=C/c2ccc3ccccc3c2)S1,> 10,< 50,
COc1ccc2nc(Cl)c(/C=C3\SC(=O)NC3=O)cc2c1,3.55,> 50,
O=C1NC(=O)/C(=C/c2cc3ccccc3s2)S1,7.47,> 50,Activity [11]: Non-Toxic; Activity [17]: Toxic; Papp at 2.5 h [15]: > 3.07 ×10⁻⁶ cm/s
O=C1NC(=O)/C(=C/c2c3ccccc3cc3ccccc23)S1,> 10,< 50,
O=C1NC(=O)/C(=C/c2cccnc2)S1,8.75,> 50,
O=C1NC(=O)/C(=C/c2ccccc2F)S1,> 10,< 50,
O=C1NC(=O)/C(=C/c2cc3ccccc3nc2Cl)S1,6.13,> 50,
CN(C)c1ccc(/C=C2\SC(=O)NC2=O)cc1,> 10,< 50,
O=C1NC(=O)/C(=C/c2ccccn2)S1,> 10,< 50,
O=C1NC(=O)/C(=C/c2cc3ccccc3o2)S1,> 10,< 50,
O=C1NC(=O)/C(=C/c2cccs2)S1,7.99,> 50,
CN(C)c1ccc(/C=C/C=C2\SC(=O)NC2=O)cc1,> 10,< 50,
O=C1NC(=O)/C(=C/c2ccco2)S1,> 10,< 50,
O=C1NC(=O)/C(=C/c2ccccc2OCc2ccccc2)S1,> 10,< 50,
O=C1NC(=O)/C(=C/C=C/c2ccccc2)S1,> 10,< 50,
O=C1NC(=O)/C(=C/c2ccc(-c3ccccc3)cc2)S1,> 10,< 50,

# From ChEMBL document CHEMBL4145680, “Tau-Centric Multitarget Approach for Alzheimer's Disease: Development of First-in-Class Dual Glycogen Synthase Kinase 3β and Tau-Aggregation Inhibitors” (J Med Chem, 2018)
